Results reported in ChEMBL document CHEMBL5653631, “A Potent and Selective ULK1 Inhibitor Suppresses Autophagy and Sensitizes Cancer Cells to Nutrient Stress” (iScience, 2018).
Values belong to the compound of their own block, whether it stands above or below them.

Experiments:
[1] = target: T1, Activin receptor type-1 (Homo sapiens) (UniProt Q04771); test: Inhibition of human recombinant ALK2 at 500 nM related to control ULK1
T1 sequence (whole entry): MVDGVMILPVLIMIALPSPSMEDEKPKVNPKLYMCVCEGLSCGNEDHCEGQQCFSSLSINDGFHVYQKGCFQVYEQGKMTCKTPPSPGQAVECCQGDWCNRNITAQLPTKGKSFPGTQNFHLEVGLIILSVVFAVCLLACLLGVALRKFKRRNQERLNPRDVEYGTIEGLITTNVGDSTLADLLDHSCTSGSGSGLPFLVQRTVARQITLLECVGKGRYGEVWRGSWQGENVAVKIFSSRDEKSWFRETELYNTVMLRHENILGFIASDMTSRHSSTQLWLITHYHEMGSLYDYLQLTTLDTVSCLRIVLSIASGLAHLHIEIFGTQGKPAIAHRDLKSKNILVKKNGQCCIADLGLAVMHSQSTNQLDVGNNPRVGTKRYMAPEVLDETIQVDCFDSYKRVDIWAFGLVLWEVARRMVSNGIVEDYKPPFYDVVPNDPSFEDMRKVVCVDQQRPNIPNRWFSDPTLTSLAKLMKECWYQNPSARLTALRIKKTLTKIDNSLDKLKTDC
Outline: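 Panel of 327 recombinant human kinases, each assayed in vitro by radiometric activity assay in duplicate at a single inhibitor concentration per compound, chosen with reference to its ULK1 inhibition. Activity remaining was expressed as percent of vehicle control, and percent inhibition was calculated as 100 minus percent activity remaining.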

[2] = target: Rho-associated protein kinase 1 (Homo sapiens) (UniProt Q13464); test: Inhibition of human recombinant ROCK1 at 500 nM in presence of ATP by radiometric assay relative to control
Chain of Rho-associated protein kinase 1 (Homo sapiens) (Q13464 2-1354 limits assumed): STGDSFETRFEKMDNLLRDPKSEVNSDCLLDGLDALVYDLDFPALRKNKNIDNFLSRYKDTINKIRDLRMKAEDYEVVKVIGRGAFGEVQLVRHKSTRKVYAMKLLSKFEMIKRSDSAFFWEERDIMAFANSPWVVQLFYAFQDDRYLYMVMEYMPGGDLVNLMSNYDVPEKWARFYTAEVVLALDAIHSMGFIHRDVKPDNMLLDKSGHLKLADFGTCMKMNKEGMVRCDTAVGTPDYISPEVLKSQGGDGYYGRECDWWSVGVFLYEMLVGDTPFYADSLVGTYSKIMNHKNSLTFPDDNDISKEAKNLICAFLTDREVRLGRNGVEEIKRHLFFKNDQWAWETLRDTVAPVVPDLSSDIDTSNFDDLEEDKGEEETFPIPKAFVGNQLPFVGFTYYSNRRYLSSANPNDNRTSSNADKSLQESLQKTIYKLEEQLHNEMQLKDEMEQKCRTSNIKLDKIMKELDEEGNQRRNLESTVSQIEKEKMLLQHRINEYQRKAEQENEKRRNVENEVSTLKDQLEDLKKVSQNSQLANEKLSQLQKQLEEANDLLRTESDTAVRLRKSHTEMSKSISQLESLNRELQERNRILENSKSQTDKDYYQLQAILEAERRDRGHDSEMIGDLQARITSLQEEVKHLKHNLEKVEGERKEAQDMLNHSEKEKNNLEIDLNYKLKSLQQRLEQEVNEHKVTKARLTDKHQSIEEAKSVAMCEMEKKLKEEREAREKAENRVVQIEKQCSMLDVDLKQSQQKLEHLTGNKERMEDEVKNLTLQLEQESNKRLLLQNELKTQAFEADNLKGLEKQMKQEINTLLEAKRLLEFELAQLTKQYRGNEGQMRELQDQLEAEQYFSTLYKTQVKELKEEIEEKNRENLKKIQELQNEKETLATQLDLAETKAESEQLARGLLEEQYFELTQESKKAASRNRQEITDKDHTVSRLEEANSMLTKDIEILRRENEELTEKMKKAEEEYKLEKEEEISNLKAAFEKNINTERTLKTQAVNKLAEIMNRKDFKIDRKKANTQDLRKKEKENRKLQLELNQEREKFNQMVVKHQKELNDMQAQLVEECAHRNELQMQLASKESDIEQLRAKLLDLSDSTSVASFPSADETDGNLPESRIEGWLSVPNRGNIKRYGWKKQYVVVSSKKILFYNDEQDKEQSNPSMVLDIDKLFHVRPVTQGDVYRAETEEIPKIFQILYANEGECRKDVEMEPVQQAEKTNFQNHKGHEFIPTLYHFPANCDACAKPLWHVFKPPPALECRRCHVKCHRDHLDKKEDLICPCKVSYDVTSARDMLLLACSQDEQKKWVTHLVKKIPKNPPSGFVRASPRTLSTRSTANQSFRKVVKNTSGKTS

[3] = target: Dual specificity protein kinase CLK2 (Homo sapiens) (UniProt P49760); test: Inhibition of human recombinant CLK2 at 500 nM in presence of ATP by radiometric assay relative to control
Chain of Dual specificity protein kinase CLK2 (Homo sapiens) (P49760 whole entry, looked up): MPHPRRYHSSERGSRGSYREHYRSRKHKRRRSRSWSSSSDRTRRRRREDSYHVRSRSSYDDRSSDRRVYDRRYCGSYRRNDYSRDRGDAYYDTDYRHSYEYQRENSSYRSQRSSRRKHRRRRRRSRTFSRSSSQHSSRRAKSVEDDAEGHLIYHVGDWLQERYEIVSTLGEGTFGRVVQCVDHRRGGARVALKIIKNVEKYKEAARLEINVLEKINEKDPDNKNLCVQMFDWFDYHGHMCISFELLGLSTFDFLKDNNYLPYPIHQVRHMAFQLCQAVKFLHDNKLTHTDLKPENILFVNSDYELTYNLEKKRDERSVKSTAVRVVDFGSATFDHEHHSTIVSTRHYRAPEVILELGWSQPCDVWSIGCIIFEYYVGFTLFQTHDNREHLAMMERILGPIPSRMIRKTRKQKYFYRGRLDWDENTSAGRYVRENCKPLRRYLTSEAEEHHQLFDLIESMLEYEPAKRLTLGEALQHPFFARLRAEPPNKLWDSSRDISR

[4] = target: Serine/threonine-protein kinase 25 (Homo sapiens) (UniProt O00506); test: Inhibition of human recombinant YSK1 at 15 nM related to control ULK1
Chain of Serine/threonine-protein kinase 25 (Homo sapiens) (O00506 whole entry, looked up): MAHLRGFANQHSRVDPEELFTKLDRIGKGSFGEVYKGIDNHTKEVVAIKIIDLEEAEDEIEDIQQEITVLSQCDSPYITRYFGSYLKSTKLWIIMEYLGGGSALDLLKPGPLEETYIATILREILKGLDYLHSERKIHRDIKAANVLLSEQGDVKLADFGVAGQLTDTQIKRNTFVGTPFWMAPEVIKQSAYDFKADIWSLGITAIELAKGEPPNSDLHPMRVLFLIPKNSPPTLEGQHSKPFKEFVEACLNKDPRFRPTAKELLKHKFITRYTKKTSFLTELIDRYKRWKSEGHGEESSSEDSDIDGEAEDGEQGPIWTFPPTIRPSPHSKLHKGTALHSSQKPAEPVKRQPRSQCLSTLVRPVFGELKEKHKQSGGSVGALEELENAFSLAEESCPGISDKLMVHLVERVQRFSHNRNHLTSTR

[5] = target: Receptor-type tyrosine-protein kinase FLT3 (Homo sapiens) (UniProt P36888); test: Inhibition of human recombinant FLT3 at 15 nM in presence of ATP by radiometric assay relative to control
Chain of Receptor-type tyrosine-protein kinase FLT3 (Homo sapiens) (P36888 whole entry): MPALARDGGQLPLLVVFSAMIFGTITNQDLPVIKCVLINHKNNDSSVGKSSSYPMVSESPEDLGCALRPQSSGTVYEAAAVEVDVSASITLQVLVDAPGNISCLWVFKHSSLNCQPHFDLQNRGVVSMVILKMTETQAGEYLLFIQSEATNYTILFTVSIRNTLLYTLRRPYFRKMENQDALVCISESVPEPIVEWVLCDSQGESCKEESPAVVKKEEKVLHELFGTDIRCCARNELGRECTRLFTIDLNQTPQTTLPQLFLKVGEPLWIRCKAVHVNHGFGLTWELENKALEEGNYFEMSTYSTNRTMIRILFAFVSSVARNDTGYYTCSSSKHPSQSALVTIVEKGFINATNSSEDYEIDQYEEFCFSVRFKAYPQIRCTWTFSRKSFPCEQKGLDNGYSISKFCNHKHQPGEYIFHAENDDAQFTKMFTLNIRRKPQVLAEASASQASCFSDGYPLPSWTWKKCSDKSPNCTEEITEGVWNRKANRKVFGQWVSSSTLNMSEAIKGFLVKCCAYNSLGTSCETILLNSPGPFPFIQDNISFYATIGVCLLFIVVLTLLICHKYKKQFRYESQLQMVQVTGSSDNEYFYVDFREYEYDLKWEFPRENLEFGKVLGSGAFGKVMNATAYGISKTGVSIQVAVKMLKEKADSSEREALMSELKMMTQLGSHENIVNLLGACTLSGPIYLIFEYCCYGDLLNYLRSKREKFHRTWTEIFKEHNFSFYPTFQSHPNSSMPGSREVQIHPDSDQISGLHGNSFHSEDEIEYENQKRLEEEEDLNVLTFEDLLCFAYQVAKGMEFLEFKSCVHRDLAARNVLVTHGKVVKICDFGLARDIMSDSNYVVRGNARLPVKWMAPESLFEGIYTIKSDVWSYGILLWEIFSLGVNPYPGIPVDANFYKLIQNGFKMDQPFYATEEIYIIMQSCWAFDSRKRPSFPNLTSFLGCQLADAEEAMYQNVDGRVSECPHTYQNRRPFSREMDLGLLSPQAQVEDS

[6] = target: Cyclin-dependent kinase 2 (Homo sapiens) (UniProt P24941); test: Inhibition of human recombinant CDK2 at 15 nM related to control ULK1
[7] = target: Casein kinase I isoform gamma-3 (Homo sapiens) (UniProt Q9Y6M4); test: Inhibition of human recombinant CK1g3 at 15 nM in presence of ATP by radiometric assay relative to control
Chain of Casein kinase I isoform gamma-3 (Homo sapiens) (Q9Y6M4 whole entry, looked up, canonical isoform): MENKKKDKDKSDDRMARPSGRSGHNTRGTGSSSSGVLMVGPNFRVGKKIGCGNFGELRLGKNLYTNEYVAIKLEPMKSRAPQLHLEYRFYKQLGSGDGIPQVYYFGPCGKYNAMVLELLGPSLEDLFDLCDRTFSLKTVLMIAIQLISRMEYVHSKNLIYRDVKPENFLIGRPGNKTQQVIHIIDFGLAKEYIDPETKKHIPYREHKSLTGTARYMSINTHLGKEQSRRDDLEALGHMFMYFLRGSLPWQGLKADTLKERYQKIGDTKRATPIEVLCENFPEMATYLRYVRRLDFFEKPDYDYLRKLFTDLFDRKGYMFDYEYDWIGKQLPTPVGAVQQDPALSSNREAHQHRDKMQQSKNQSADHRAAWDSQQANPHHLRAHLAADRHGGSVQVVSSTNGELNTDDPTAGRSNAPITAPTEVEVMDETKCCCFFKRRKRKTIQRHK

[8] = target: T2, Serine/threonine-protein kinase TAO3 (Homo sapiens) (UniProt Q9H2K8); test: Inhibition of human recombinant TAO3 at 40 nM related to control ULK1
T2 sequence (whole entry): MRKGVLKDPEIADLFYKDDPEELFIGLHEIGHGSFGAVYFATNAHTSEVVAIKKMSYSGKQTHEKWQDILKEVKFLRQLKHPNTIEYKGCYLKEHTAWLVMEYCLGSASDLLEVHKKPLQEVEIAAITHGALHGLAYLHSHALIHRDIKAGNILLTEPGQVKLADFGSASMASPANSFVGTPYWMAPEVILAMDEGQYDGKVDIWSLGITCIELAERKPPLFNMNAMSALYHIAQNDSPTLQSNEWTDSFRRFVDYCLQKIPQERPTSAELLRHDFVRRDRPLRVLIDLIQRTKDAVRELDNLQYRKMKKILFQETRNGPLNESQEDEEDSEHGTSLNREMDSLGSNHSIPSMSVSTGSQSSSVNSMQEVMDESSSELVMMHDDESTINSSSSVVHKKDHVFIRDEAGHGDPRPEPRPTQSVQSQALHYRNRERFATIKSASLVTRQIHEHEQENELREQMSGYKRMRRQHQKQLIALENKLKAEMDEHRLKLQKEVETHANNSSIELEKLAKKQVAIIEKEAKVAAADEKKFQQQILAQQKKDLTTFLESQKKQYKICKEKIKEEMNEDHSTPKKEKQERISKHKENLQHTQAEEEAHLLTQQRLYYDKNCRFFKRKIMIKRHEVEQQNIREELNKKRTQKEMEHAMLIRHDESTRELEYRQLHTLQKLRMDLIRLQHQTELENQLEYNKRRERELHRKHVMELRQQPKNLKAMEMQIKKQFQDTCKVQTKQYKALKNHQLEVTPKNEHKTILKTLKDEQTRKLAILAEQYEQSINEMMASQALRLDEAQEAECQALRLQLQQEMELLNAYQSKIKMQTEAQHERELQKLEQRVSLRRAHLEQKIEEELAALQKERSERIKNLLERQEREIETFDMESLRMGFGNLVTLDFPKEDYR

[9] = target: T3, Aurora kinase C (Homo sapiens) (UniProt Q9UQB9); test: Inhibition of human recombinant AurC at 40 nM in presence of ATP by radiometric assay relative to control
T3 sequence (whole entry): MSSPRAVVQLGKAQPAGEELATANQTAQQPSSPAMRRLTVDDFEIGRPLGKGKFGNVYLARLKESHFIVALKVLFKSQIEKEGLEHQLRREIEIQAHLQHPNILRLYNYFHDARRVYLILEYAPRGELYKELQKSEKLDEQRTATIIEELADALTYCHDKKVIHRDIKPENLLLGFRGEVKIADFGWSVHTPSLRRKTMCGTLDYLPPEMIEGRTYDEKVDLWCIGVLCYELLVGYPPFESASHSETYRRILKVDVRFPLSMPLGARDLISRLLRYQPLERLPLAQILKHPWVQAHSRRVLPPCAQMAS
Outline: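 Part of a radiometric in vitro activity panel of 327 recombinant human kinases. Each kinase was tested in duplicate at one inhibitor concentration. Activity remaining was expressed as a percentage of the vehicle control, and percent inhibition was taken as 100 minus that value.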

fold change (FC) [1]: 0.62
inhibition [2]: 0%
inhibition [3]: 7%
Structure (SMILES): CNC(=O)c1ccccc1Oc1nc(Nc2cc(OC)c(OC)c(OC)c2)ncc1Br

fold change (FC) [4]: 0
inhibition [5]: 68%
fold change (FC) [6]: 0.01
inhibition [7]: 3%
Structure (SMILES): CC(C)[C@H](NC(=O)c1cc(-c2cnn3cc(-c4ccc(OCCN5CCCCC5)cc4)cnc23)cs1)C(F)(F)F

fold change (FC) [8]: 0
inhibition [9]: 0%
Structure (SMILES): O=C(N[C@@H](C1CC1)C(F)(F)F)c1cc(-c2cnn3cc(-c4ccc(F)cc4)cnc23)cs1
